# High-throughput results as filed in PubChem BioAssay.
# Rows were chosen to be rich in hits. Some 2.6% of all compounds tested hit in one or more screens of this group.
# FGF22 binding = FGF22 (human) thermal shift binding | Q9HCT0 | recombinant FGF22 thermal shift, SYPRO orange fluorescence; percent of sucrose octasulfate shift, DMSO zero | activity (Tm shift, normalised), % at 9.99 µM | 1.5% of 340,000 active | AID 651658;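 active means mean Tm shift, scaled 0 neutral to 100 positive control, at about 1.3% or above, every replicate too, limit read from the data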
# SIRT5 inh = sirtuin-5 (human) deacylase inhibition; Q9NXA8; Purified SirT5, succinyl-peptide AMC, trypsin-coupled fluorescence; inhibition, % at 15 µM; 1.1% of 330,000 active; AID 652115; in the data active means inhibition above about 15%
# UCH37 DUB inh = blocks the human deubiquitinase UCH37 | 0.33% of 330,000 active | inhibition, % (concentration not given with the values) | Q9Y5K5 | purified proteasome/UCH37, Ub-AMC cleavage fluorescence;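 active means mean inhibition over replicate wells above about 20%, limit read from the data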
#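 Material: Human UCH37 enzyme supplied as purified proteasome complex | Schedule: 30 min preincubation with enzyme, 25 min cleavage at room temperature | Detection: AMC fluorescence 355/460 nm | Measure: % inhibition of Ub-AMC cleavage fluorescence | Controls: Wells without proteasome as full block, compound-free enzyme plus substrate as uninhibited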
# Casp6 inh = blocks human caspase-6 cleavage activity. P55212. purified caspase-6, Z-VEID-R110 cleavage fluorescence. inhibition, % at 12.5 µM. 0.53% of 350,000 active;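 active means mean inhibition across replicates at least about 35%, with every replicate also reaching that limit, limit read from the data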
# NSD2 inh = blocks human histone methyltransferase NSD2; O96028; NSD2 peptide methylation, AlphaScreen, 120 min; inhibition, % at 12.5 µM; 0.54% of 310,000 active; in the data active means inhibition above about 50%
# Numbers stand for hits; – = inactive; · = no result given; ! = not confirmed by another sample.
SMILES,FGF22 binding,SIRT5 inh,UCH37 DUB inh,Casp6 inh,NSD2 inh
CC(=NOCC(=O)Nc1ccccc1)c1cccs1,·,·,–,·,·
COc1ccc(OCC(O)CN(CCO)CC(O)Cn2ccc3ccccc32)cc1 (stereo not drawn),43.1,–,–,–,–
O=C(CC(C(=O)O)c1c[nH]c2ccccc12)c1ccccc1 (stereo not drawn),–,17.5,–,–,–
O=C(CSc1ccc2nnc(-c3ccccn3)n2n1)N1CCOCC1,43.8,·,–,–,·
COc1ccccc1-c1cnc2c(c1)C(=O)N([C@@H](C)CO)C[C@H](C)[C@@H](CN(C)C(=O)CN(C)C)O2,–,–,·,–,·
Nc1nc(-c2ccc(Cl)cc2)nc(-c2ccc(Cl)cc2)n1,–,29,–,–,–
O=c1c2ccccc2nc2c3ccccc3c(NCc3ccccn3)nn12,–,112,–,–,–
COc1cccc(/C=C/C(=O)OCC(=O)NC2CC2)c1OC,–,·,–,–,–
O=C(c1ccc([N+](=O)[O-])cc1)N1CCSC1c1ccc(Cl)cc1 (stereo not drawn),42.9,–,–,–,–
C[C@@H](O)C#Cc1ccc([C@H]2[C@@H](CO)N3CCCCN(CC4CCOCC4)C[C@@H]23)cc1,–,–,·,–,·
CC(=O)OCC1=C(C(=O)O)N2C(=O)C(NC(=O)c3ccc(COc4ccc(Cl)cc4)o3)C2SC1 (stereo not drawn),–,–,–,59.8,–
CC(C)C#Cc1ccc2c(c1)O[C@@H](CN(C)Cc1ccccc1)[C@@H](C)CN([C@@H](C)CO)S2(=O)=O,–,17,·,–,·
CC(C)NC(=O)N1CCCCN2[C@H](C1)[C@@H](c1ccc(C#CC3CC3)cc1)[C@@H]2CO,–,22.4,·,–,·
C[C@@H]1CCCCO[C@H](CN(C)C(=O)NC2CCCCC2)[C@@H](C)CN([C@H](C)CO)C(=O)c2cc(NC(=O)NC3CCCCC3)ccc2O1,–,–,·,–,·
O=C(COc1ccc(S(=O)(=O)NC2CCCCC2)cc1)NC1CCCC1,43,–,–,–,–
O=C(O)/C=C1\NC(=O)c2ccccc21,·,·,–,·,–
C[C@H](CO)N1C[C@H](C)[C@H](CN(C)C(=O)Nc2ccc(C(F)(F)F)cc2)Oc2ncc(/C=C/c3ccccc3)cc2C1=O,–,–,·,–,·
Cc1ccc(S(=O)(=O)Nc2ccc3c(c2)C(=O)N([C@@H](C)CO)C[C@@H](C)[C@H](CN(C)C(=O)Nc2cccc4ccccc24)O3)cc1,–,–,·,–,·
CCCCN1C(=O)C(O)=C(C(C)=O)C1c1ccccc1[N+](=O)[O-] (stereo not drawn),–,24,–,–,–
Cc1noc(C)c1C(=O)N1CCC1(C)C(=O)NS(=O)(=O)Cc1cccc(Cl)c1 (stereo not drawn),43.9,·,·,–,–
C[C@@H]1CN([C@@H](C)CO)S(=O)(=O)c2ccc(-c3cccc(F)c3)cc2O[C@@H]1CN(C)S(=O)(=O)c1ccc(F)cc1,–,17,·,–,·
Cc1ccc(S(=O)(=O)Nc2ccc3c(c2)C(=O)N([C@@H](C)CO)C[C@H](C)[C@H](CN(C)Cc2ccc(C(F)(F)F)cc2)OCCCC[C@@H](C)O3)cc1,–,18.3,·,–,·
COCC(=O)N1[C@H](C#N)[C@H](c2ccc(C#CCC3CCCC3)cc2)[C@@H]1CO,–,–,·,–,·
CC(C)(C)OC(=O)NCc1ccc(CNC(=O)c2[nH]cnc2C(=O)N[C@@H](Cc2ccccc2)C(=O)OC(C)(C)C)cc1,12.5,·,–,–,·
Fc1ccc(Nc2nc(-c3ccncc3)cs2)cc1,–,–,–,–,–
C[C@H](CO)N1C[C@H](C)[C@@H](CN(C)C(=O)c2ccc3c(c2)OCO3)Oc2cc(/C=C/c3ccccc3)ccc2S1(=O)=O,–,16.5,·,–,·
CN(C)c1ccc(C(=O)c2ccccc2C(=O)O)c(O)c1,·,·,23,·,–
COc1ccc(NC(=O)COC(=O)c2ccc3ccccc3n2)cc1,–,–,–,–,–
CCCCN1C(=O)C(O)=C(C(C)=O)C1c1ccccc1 (stereo not drawn),·,·,–,·,–
